# KCC2 mod – KCC2 cotransporter modulators, thallium flux, primary screen, cell-based, HEK293 KCC2, FluoZin-2 fluorescence, MLSMR; Solute carrier family 12 member 5 (Homo sapiens), Q9H2X9; AID 1456, 2008; B-score of Tl+ flux slope (higher = more flux/activation; lower = inhibition) at 10 µM; 190,000 compounds, 2.2% hits; KCC2 cells, thallium flux FluoZin-2 fluorescence;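 active means thallium flux slope and its plate-corrected score both differing from the plate sample mean at a set confidence after two filtering rounds, in either direction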;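 further: slope of fluorescence scaled to starting intensity during 10 to 20 s after thallium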
# RGS4 inh – RGS4 inhibitors, primary screen, cell-based, HEK293 M3R inducible RGS4, calcium flux | 310,000 compounds, 0.45% hits | B-score at 10 µM | Fluo-4 calcium flux; active compounds read high; triggered by carbachol at its EC20 | AID 463165, 2010;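 active means B-score, a plate-corrected calcium signal, over three deviations above library mean, with baseline fluorescence within five deviations of library mean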;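 further: RGS4 expression induced by doxycycline in cells with stable M3 receptor; B-score is computed from the integrated fluorescence ratio over baseline after carbachol; higher B-score means a larger calcium signal and so more RGS4 inhibition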
# Target sequence (P49798 whole entry, looked up): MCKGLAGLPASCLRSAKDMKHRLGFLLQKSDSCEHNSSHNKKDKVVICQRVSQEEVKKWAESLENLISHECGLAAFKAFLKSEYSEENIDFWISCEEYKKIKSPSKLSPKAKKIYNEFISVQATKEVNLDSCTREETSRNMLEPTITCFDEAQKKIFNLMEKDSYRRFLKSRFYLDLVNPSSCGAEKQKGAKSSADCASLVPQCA
# MrgX1 antagonist – antagonists of human MrgX1 receptor, primary screen, HEK293 cells, Fluo-4 calcium flux; Mas-related G-protein coupled receptor member X1 (Homo sapiens), Q96LB2; BAM8-22 antagonism; active compounds read low; 310,000 compounds, 1.3% hits; B-score at 10 µM;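 active means calcium-response B-score plate-corrected more than 3 library SD below zero, starting fluorescence within 5 deviations, no agonist response on first addition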;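 further: peak minus trough fluorescence over baseline after final BAM8-22 challenge near maximal dose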
# MrgX1 PAM – positive allosteric modulators of MrgX1, primary screen, HEK293 cells, Fluo-4 calcium flux; FDSS; active compounds read high; B-score at 10 µM; 310,000 compounds, 0.63% hits; AID 588675, 2011;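 active means plate-corrected calcium response at least 3 library SD above typical, normal starting fluorescence, not activating the receptor alone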;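 further: compound read alongside a low EC10 to EC30 dose of BAM8-22 agonist; peak minus trough fluorescence over baseline measured at the second addition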
# MrgX1 ag – agonists of human MrgX1 receptor, primary screen, HEK293 cells, Fluo-4 calcium flux. Fluo-4 calcium fluorescence, agonist mode; active compounds read high. B-score at 10 µM. 310,000 compounds, 0.44% hits;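 active means calcium response B-score plate-corrected fluorescence ratio at least 3 library SD, with starting fluorescence B-score inside 5 SD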
#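 System – MrgX1-expressing HEK293 cells · Incubation – cells plated overnight, dye loaded 0.5 h 37 °C, 0.5 h room temperature · Technique – kinetic Fluo-4 NW fluorescence of intracellular calcium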
# RGS4 pot – RGS4 potentiators or activators, primary screen, cell-based, HEK293 M3R inducible RGS4, calcium flux; carbachol calcium flux Fluo4; active compounds read low; B-score at 10 µM; AID 463111, 2010; 310,000 compounds, 0.92% hits;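 active means B-score of the integrated calcium signal more than 4 SD below the library mean, with starting fluorescence not abnormally high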;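 further: negative B-score means reduced calcium response which marks RGS4 activation or potentiation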
#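 System – HEK293 FlpIn-TREx cells, stable M3R, doxycycline-inducible RGS4 · Reagent – ECmax carbachol challenge · Times – compound preincubation 20 min at room temperature before agonist · Technique – Fluo4 fluorescence kinetic imaging of calcium · Measure – B score of integrated Fluo4 ratio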
# The depositor's hits bear a star; i = inactive; · = not tested or not shown. Sampled rows, rich in hits. Any-hit rate of the full collection: about 4.7%.
SMILES,KCC2 mod,RGS4 inh,MrgX1 antagonist,MrgX1 PAM,MrgX1 ag,RGS4 pot
CSc1ccc(S(=O)(=O)N2c3ccccc3CC2C)cc1 (centres undefined),·,i,i,i,i,i
COc1cc(/C=C2/C(=O)NN(c3ccc(Cl)cc3)C2=O)cc(OC)c1O,·,i,i,i,44*,i
COc1ccc(S(=O)(=O)N2CCC(NC(=O)c3cccnc3)CC2)cc1,·,i,i,i,i,i
COc1ccc(/C(O)=C/C(=O)C(=O)NNC(=O)C(O)(c2ccccc2)c2ccccc2)cc1,1.6,i,-4.8*,i,i,i
Cc1cccc(-c2oc3ccccc3c2-c2ccc3c(c2)OCO3)c1,·,i,-6*,i,i,i
CN1/C(=C\C(=O)CN2C(=O)NC3(CCCCCC3)C2=O)C(C)(C)c2ccccc21,-3.6*,i,i,i,i,i
S=c1nc(C2CC2)[nH]c2ccccc12,32*,i,i,i,i,i
COc1cc(OC)cc(C(=O)Nc2cccc3cccnc23)c1,·,i,i,i,i,i
COc1cccc2c(=O)c(C(=O)O)c[nH]c12,0.064,i,i,i,i,i
CCc1cc(C(=O)OCC(=O)N2CCC(c3ccccc3)=N2)sc1C,·,i,i,i,i,-7.2*
CCc1cc(-c2[nH]ncc2-c2ccc3c(c2)OCO3)c(O)cc1O,-0.064,i,i,i,i,i
CCOc1ccc(C(=O)NCC(=O)NNC(=O)C2COc3ccccc3O2)cc1OCC (centres undefined),·,i,-5.4*,i,i,i
Cc1sc2ncnc(SCc3ccc(C(=O)O)cc3)c2c1C,1.4,i,i,i,i,i
COc1ccc(C(=O)C2CCCN(S(=O)(=O)C(C)C)C2)c(C)c1 (centres undefined),-0.017,i,i,i,i,-7.6*
COCc1cc(Sc2cccc(Cl)c2Cl)nc(-c2ccccc2)n1,0.11,i,i,8*,i,i
COc1ccc(SCC(=O)c2cc(C)c(OC(=S)N(C)C)c(C)c2)cc1,-0.046,i,i,i,i,-7*
Nc1c(C=C2C=CC(=O)C=C2)c(=O)nc2sc(CC(=O)N3CCCC3)nn12,·,i,i,i,i,i
Cc1ccc2nsnc2c1NC(=S)NC(=O)c1ccco1,9.3*,i,i,i,i,i
CCN(CC)c1ccc(S(=O)(=O)N2CCOCC2)cc1NC(=O)COC(=O)c1ccco1,·,i,i,i,i,i
O/C=c1\ccc2cccc3nc(C(F)(F)F)nc1c23,·,i,i,i,i,i
CC1=[N+](C)N(c2ccccc2)C(=O)C1N=C/C=C/c1ccccc1 (centres undefined),-0.99,i,i,i,i,-7.5*
O=C(CN1CC[n+]2c(-c3cccs3)csc21)c1ccc(-c2ccccc2)cc1,3.2*,i,i,i,i,i
CCCOc1ccc(C(=O)NNC(=S)NC(=O)c2cc(-c3ccccc3)nc3ccccc23)cc1,1.5,i,-4.7*,i,i,-9.3*
O=C(NC(=S)Nc1ccc(S(=O)(=O)N2CCCC2)cc1)c1cccs1,4.5,i,i,i,i,i
COc1ccc(-c2csc(NC(=O)CC(C)C)n2)cc1,-0.34,i,i,i,i,i
